# Measured values: ChEMBL document CHEMBL1137655, “Isoxyl activation is required for bacteriostatic activity against Mycobacterium tuberculosis” (2007)
# The source made the active and inactive calls. No cut-off for these calls is given here.
# How the values were obtained:
# Assay type in all cases: functional, organism-based
# Settings in all cases: Mycobacterium bovis BCG str. Pasteur 1173P2
# [1] = tested on: Mycobacterium tuberculosis variant bovis; test: Inhibition of mycolic acid synthesis in Mycobacterium bovis BCG Pasteur 1173P2 sonicates assessed as inhibition of ketomycolates production by autoradiography
# Outline: (§1)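 BCG sonicate (3 mg protein) with 1 μCi [1,2-14C]acetate, ISO 0, 2 or 5 μg/ml final, ±purified EthA (up to 10 μg), 25 mM Tris-HCl pH 7.5; 10 min ice, 2 h 37°C; mycolic acid methyl esters by TLC (hexane:ethyl acetate 95:5) and autoradiography.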
# [2] = tested on: Mycobacterium tuberculosis variant bovis; test: Inhibition of mycolic acid synthesis in Mycobacterium bovis BCG Pasteur 1173P2 sonicates assessed as inhibition of alphamycolates production by autoradiography; outline: as §1
# [3] = tested on: Mycobacterium tuberculosis variant bovis; test: Inhibition of mycolic acid synthesis in Mycobacterium bovis BCG Pasteur 1173P2 sonicates assessed as inhibition of alphamycolates production using partially purified EthA as cofactor by autoradiography; outline: as §1
# [4] = tested on: Mycobacterium tuberculosis variant bovis; test: Inhibition of mycolic acid synthesis in Mycobacterium bovis BCG Pasteur 1173P2 sonicates assessed as inhibition of ketomycolates production using partially purified EthA as cofactor by autoradiography; outline: as §1
smiles,measurement,setting,value
CC(C)CCOc1ccc(NC(=S)Nc2ccc(OCCC(C)C)cc2)cc1 [TIOCARLIDE],Activity,[1],Active
same,Activity,[2],Active
same,Activity,[3],inactive
same,Activity,[4],inactive
